Screening data from PubChem.
In the library only some 4% were active in any assay of this set; here they are far more common.
Granule exo inh – lytic granule exocytosis inhibition; AID 651702; inhibition, % at 10 µM; TALL-104 LAMP-1 surface exposure, flow cytometry; cells stimulated with thapsigargin and PMA; hit rate 0.66% among 360,000;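 active means inhibition above about 55%, limit read from the data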
XBP1 UPR activ – activators of adaptive arm of unfolded protein response (XBP1); CHO-XBP1 luciferase reporter, IRE1-XBP1 UPR activation, luminescence; percent of tunicamycin response, DMSO as zero; activation, % at 20 µM; hit rate 0.33% among 330,000;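 active means versus positive control, 20 µM dose yields 30% or more activation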;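 further: 100% = tunicamycin at 10 µg/mL and 0% = DMSO only wells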
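Material: CHO cell line with stable XBP1 luciferase reporter; buffer or medium: F12 medium containing 10% fetal bovine serum; compound: single point, 20 µM final compound, 1% DMSO; incubation: 6 h treatment, 37 °C; measured by: glow luminescence from Steady-Glo reagent; evaluation: activation, % of tunicamycin; control set: tunicamycin high, DMSO low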
Mdm2 MdmX PPI – human Mdm2/MdmX binding inhibition; O15151+Q00987; SaOS-2 split-luciferase Mdm2/MdmX complementation, luminescence; inhibition, % at 8 µM; hit rate 3% among 330,000; AID 485346;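 active means inhibition of at least 50% at 8 µM in the primary screen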
UPR CHOP act – activators of apoptotic arm of unfolded protein response (CHOP). CHO-CHOP luciferase reporter, UPR activation, luminescence; percent of tunicamycin response over DMSO baseline. activation, % at 10 µM. hit rate 0.34% among 330,000;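 active means at 10 µM dose, activation of 40% or more, normalized to positive control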;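 further: 100% = tunicamycin at 10 µg/mL and 0% = DMSO alone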
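Evaluation: % reporter activation, DMSO baseline versus tunicamycin full activation; System: CHO-CHOP luciferase reporter cell line; Input: 500 cells/well; Incubation: 6 h compound treatment, 37 °C; Measured by: Steady-Glo luciferase luminescence; Dosing: one dose, 10 µM in 0.5% DMSO; Buffer or medium: F12 medium, 10% FBS; Benchmarks: positive tunicamycin 10 µg/mL, negative DMSO alone.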
ABHD5-PLIN5 inh – inhibitors of human ABHD5-perilipin-5 interaction; Q00G26+Q8WTS1; Split G. princeps luciferase complementation, luminescence, 4 h; inhibition, % at 4 µM; hit rate 0.78% among 360,000; AID 602281;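 active means inhibition above the mean inhibition across every tested compound plus 3 SD, cut at about 22% in these data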;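 further: 0% = DMSO only wells and the 100% control is not disclosed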
Target sequence (Q00G26 whole entry, looked up): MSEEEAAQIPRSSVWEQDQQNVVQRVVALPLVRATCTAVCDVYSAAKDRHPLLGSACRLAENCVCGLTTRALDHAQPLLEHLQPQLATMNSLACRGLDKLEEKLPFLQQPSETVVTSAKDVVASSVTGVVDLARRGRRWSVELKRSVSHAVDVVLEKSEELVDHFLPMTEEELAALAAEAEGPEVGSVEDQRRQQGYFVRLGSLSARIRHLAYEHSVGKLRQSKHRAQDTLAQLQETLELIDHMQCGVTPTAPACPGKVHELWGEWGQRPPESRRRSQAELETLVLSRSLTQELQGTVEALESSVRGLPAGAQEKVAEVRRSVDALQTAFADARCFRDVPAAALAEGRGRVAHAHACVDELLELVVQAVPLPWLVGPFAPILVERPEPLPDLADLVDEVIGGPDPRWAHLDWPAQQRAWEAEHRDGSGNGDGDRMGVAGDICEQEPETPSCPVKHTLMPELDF
Target sequence (Q8WTS1 whole entry, looked up): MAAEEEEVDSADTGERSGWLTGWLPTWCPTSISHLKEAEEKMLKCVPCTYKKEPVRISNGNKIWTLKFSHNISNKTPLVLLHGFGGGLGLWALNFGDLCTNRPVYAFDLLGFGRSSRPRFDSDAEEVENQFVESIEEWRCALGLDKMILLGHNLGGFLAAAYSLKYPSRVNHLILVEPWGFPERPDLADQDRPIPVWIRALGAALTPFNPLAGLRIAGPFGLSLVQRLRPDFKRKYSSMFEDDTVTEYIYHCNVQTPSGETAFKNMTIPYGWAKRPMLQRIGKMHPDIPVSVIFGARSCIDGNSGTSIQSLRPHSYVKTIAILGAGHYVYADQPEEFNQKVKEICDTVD
Mdm2-MdmX conf – human Mdm2/MdmX binding inhibition, confirmed; shares compounds with Mdm2 MdmX PPI; luminescent assay; inhibition, % at 8 µM; hit rate 55% among 10,000; AID 489028; in the data active means inhibition above about 40%
FLuc counter – inhibits full-length luciferase, flagging false Mdm2/MdmX hits; shares compounds with Mdm2 MdmX PPI; SaOS-2 full-length luciferase counterscreen, luminescence; inhibition, % at 8 µM; hit rate 77% among 6,200; AID 504607;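 active means mean inhibition at 8 µM reaching about 37%, which flags the compound as non-specific, limit read from the data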;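 further: p53-null SaOS-2 cells with luciferase driven by a doxycycline-inducible promoter; compound on cells about two nights before reading with doxycycline added after day one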
An asterisk follows results filed as active; · = no result shown.

SMILES	Granule exo inh	XBP1 UPR activ	Mdm2 MdmX PPI	UPR CHOP act	ABHD5-PLIN5 inh	Mdm2-MdmX conf	others
CCCc1nc(SCC(=O)Nc2ccccc2)c2c(=O)n(C)c(=O)n(C)c2n1	8	-2	9	-2	10	·
O=C(CSc1ncn[nH]1)N1N=C2/C(=C/c3ccccc3)CCCC2C1c1ccccc1 (stereo not given)	1	-1	53*	-3	-5	19
Cc1cc(N2CCOCC2)c2c(N)c(Br)cc(C)c2n1	-1	1	74*	-1	-9	71*	FLuc counter=35
CN(Cc1ccccc1)S(=O)(=O)c1ccc2c(c1)NC(=O)CC(=O)N2	-5	0	-12	0	-3	·
CCOC(=O)c1cnc(SCC(=O)Nc2cc(OC)cc(OC)c2)nc1N	15	-4	34	1	-1	·
CCCCN(Cc1ccco1)C(=O)c1cc2c(=O)[nH]c3ccc(C)cc3c2s1	6	4	84*	-2	1	37	FLuc counter=24
COc1cc(/C=C2\SC(=Nc3ccc(O)cc3)NC2=O)cc(OC)c1O	7	6	56*	0	10	41*	FLuc counter=81*
CCCSc1nc2c(cnn2-c2ccc(C)cc2)c(=O)[nH]1	-2	1	50*	-1	2	12
O=C(N/N=C/c1cccc2ccccc12)c1ccncc1	-5	-1	10	0	-8	·
COc1ccc(CNC(C)CCc2ccccc2)cc1 (stereo not given)	-1	-5	-37	1	-3	·
O=C(O)C12CC3CC(C1)CC(n1ncc(NCc4ccco4)c(Cl)c1=O)(C3)C2	7	-3	-2	0	5	·
CC1CCCN(S(=O)(=O)c2ccc(NC(=O)CN3CCCCC3)cc2)C1 (stereo not given)	-3	-2	26	1	-6	·
CCC(C)Sc1cccc(-c2nc3ccc(C)cn3c2NCc2ccccc2)c1 (stereo not given)	2	-1	36	2	-10	·
Cc1ccc(Nc2cc(C)nc(N3CCOCC3)n2)cc1	-13	6	-11	7	-1	·
COc1ccccc1-c1cc(C(=O)Nc2cc(C)nn2-c2ccccc2)no1	1	1	57*	0	2	62*	FLuc counter=45*
N/C(=N\OC(=O)C12CC3CC(CC(C3)C1)C2)c1ccccn1	1	4	44	7	-4	·
Cn1c(N)c(C(=O)COC(=O)c2cc(-c3ccccc3)nc3ccccc23)c(=O)n(C)c1=O	·	19	66*	18	·	29	FLuc counter=60*
CC(C)(C)c1nn(-c2ccccc2)c2[nH]c(=O)c(CNCc3ccc4c(c3)OCO4)cc12	1	11	92*	2	-9	80*	FLuc counter=64*
O=C(Nc1ccc(F)cc1F)c1csc(-c2ccccc2)n1	-1	0	-28	0	-1	·
COc1ccc(-c2cc(C)no2)cc1S(=O)(=O)N(C)c1cccc(C)c1	18	-1	9	3	-9	·
CCn1nc([N+](=O)[O-])c(C(C#N)c2nc3cc(C(F)(F)F)ccc3s2)c(Cl)c1=O (stereo not given)	83*	0	76*	2	1	72*	FLuc counter=50*
COc1cc2nc(N(CCCN(C)C)C(=O)c3ccc(S(=O)(=O)N4CCc5ccccc5C4)cc3)sc2cc1OC	46	1	30	2	10	·
CCn1cc(/C=N/NC(=O)c2cc3c(ccc4ccccc43)o2)c2ccccc21	-1	-3	42	2	-4	·
Cc1cc(C)n(-c2nc3c(c(=O)[nH]c(=O)n3C)n2Cc2cccc(Br)c2)n1	0	-2	-23	0	10	·
CCOc1ccc(OCCN2CCCCC2)cc1	-5	0	-2	0	-5	·
SMILES	Granule exo inh	XBP1 UPR activ	Mdm2 MdmX PPI	UPR CHOP act	ABHD5-PLIN5 inh	Mdm2-MdmX conf	others
CCOC(=O)c1[nH]c2c(c1C)C(=O)CC(c1ccco1)C2 (stereo not given)	2	10	60*	-2	13	59*	FLuc counter=84*
CCc1ccc2nc(N(CCCN(C)C)C(=O)c3ccc(S(=O)(=O)N4CCCC4)cc3)sc2c1	14	0	28	1	19	·
Cc1ccc(-c2nn3c(C)nnc3c3ccccc23)cc1S(=O)(=O)NC(C)(C)CO	0	0	71*	-1	5	53*	FLuc counter=78*
COc1ccc(NC(C)C(=O)N/N=C/c2c(O)ccc3ccccc23)cc1 (stereo not given)	7	0	65*	-1	3	56*	FLuc counter=39*
Cc1[nH]n(-c2ccccc2)c(=O)c1N=Nc1ccccc1O	-3	-1	59*	3	-9	58*	FLuc counter=42*
O=C(Nc1nnc(-c2ccc3c(c2)CCCC3)o1)c1ccc(Cl)cc1Cl	2	1	51*	-1	-2	25
CCOC(=O)c1c(-c2ccc(N(C)C)cc2)oc2c1C(OC)CC2 (stereo not given)	-2	·	·	·	1	·
O=C(CN1C(=O)c2ccccc2S1(=O)=O)N1CCc2ccccc2C1	0	9	55*	1	-1	39	FLuc counter=77*
CCN(CC)CCOC(=O)c1ccc(N/C=C(/C#N)c2nc(-c3cccc(OC)c3)cs2)cc1	3	-1	61*	2	6	9
CCOc1cc(NC(=O)C2CC2)c(OCC)cc1NC(=O)c1cc(OC)c(OC)c(OC)c1	-7	-1	62*	-2	-8	13
COC(=O)N1C(=O)[C@@](c2ccc(OC)cc2)(C(C)C)N1C(=O)OC	12	-3	51*	-2	14	28
CCCC(=O)NC(c1ccc(OC)cc1)c1c(O)ccc2ccccc12 (stereo not given)	-4	-5	50*	0	-8	39	FLuc counter=61*
CCCCn1c(=N)n(CC(O)COc2ccc(C)cc2)c2ccccc21 (stereo not given)	3	-1	58*	0	7	31
FC(F)(F)c1cccc(Oc2nc(-c3ccccc3)nnc2C(F)(F)F)c1	0	0	7	4	-2	·
c1ccc(-c2cc(NCCN3CCCCC3)c3ccccc3n2)cc1	34	-3	57*	-3	5	46*	FLuc counter=51*
COCC(C)NC(=O)CSc1nc2cc(S(=O)(=O)N3CCCCC3)ccc2o1 (stereo not given)	-5	0	-1	3	-8	·
COc1ccc(/C=C/C(=O)c2ccccn2)cc1	0	-1	14	4	7	·
Cc1ccc(C(=O)c2oc3ccc(Cl)cc3c2NC(=O)CN2CCN(C)CC2)cc1	28	6	82*	9	4	34	FLuc counter=68*
CCOc1ccc(-c2nc(N)ncc2Oc2cccc(OC)c2)c(O)c1	-1	3	66*	0	-7	42*	FLuc counter=62*
O=C(Nc1ccc(Cl)cc1)Nc1nc(-c2sccc2Br)cs1	1	11	88*	11	-6	77*	FLuc counter=39*
O=C(O)c1cccc(N2C(=O)C3CC=CCC3C2=O)c1 (stereo not given)	10	-4	-10	0	1	·
